Activity calls are given as the source filed them. No cut-off for these calls is given here.
Key:
[1] = Selectivity index, ratio of TC50 for human HepG2.2.15 cells to IC50 for Hepatitis B virus subtype adw2 infected in human HuH7 cells assessed as inhibition of HBsAg secretion
[2] = Antiviral activity against Hepatitis B virus subtype adw2 infected in human HepG2.2.15 cells assessed as inhibition of HBeAg secretion by EIA
[3] = Selectivity index, ratio of TC50 for human HepG2.2.15 cells to IC50 for Hepatitis B virus subtype adw2 infected in human HepG2.2.15 cells assessed as inhibition of HBeAg secretion
[4] = Cytotoxicity against human HepG2.2.15 cells assessed as reduction in cell viability after 3 days by MTS assay; conditions: read-out: TC50
[5] = Selectivity index, ratio of TC50 for human HepG2.2.15 cells to IC50 for Hepatitis B virus subtype adw2 infected in human HuH7 cells assessed as inhibition of viral DNA replication
[6] = Antiviral activity against Hepatitis B virus in human HepG2.2.15 cells assessed as inhibition of HBsAg secretion by EIA
[7] = Antiviral activity against Hepatitis B virus in human HepG2.2.15 cells assessed as inhibition of viral DNA replication by RT-PCR method
[8] = Antiviral activity against Hepatitis B virus subtype adw2 infected in human HuH7 cells assessed as reduction in HBcAg level at 5 ug/ml after 2 days by immunoblot method relative to control; format: functional
How it was run: (§1)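 Huh7 cells were transfected with pHBV1.2 (1.2-fold HBV adw2 genome) for 2 days, then exposed to 2.5, 5 or 10 μg/mL for another 2 days. Whole-cell protein was extracted with protease inhibitors. SHBs, HBcAg and HBx were detected by immunoblot, with α-tubulin for comparison.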

[9] = Antiviral activity against Hepatitis B virus subtype adw2 infected in human HuH7 cells assessed as reduction in HBx level at 5 ug/ml after 2 days by immunoblot method relative to control; format: functional
How it was run: as §1

[10] = tested on: Hepatitis B virus subtype adw2; experiment: Antiviral activity against Hepatitis B virus subtype adw2 infected in human HepG2.2.15 cells assessed as inhibition of HBsAg secretion by EIA
[11] = tested on: Hepatitis B virus subtype adw2; experiment: (§2) Antiviral activity against Hepatitis B virus subtype adw2 infected in human HuH7 cells assessed as inhibition of viral DNA replication by RT-PCR method; format: functional, cell-based
[12] = tested on: Hepatitis B virus subtype adw2; experiment: Antiviral activity against Hepatitis B virus subtype adw2 infected in human HepG2.2.15 cells assessed as inhibition of HBeAg secretion by EIA
[13] = Antiviral activity against Hepatitis B virus subtype adw2 infected in human HuH7 cells assessed as inhibition of HBsAg secretion by EIA; format: functional, cell-based; conditions: Huh-7
[14] = Antiviral activity against Hepatitis B virus subtype adw2 in human HepG2.2.15 cells assessed as inhibition of viral DNA replication by RT-PCR method
[15] = as §2; format: functional, cell-based; conditions: Huh-7
[16] = tested on: Hepatitis B virus subtype adw2; experiment: Antiviral activity against Hepatitis B virus subtype adw2 infected in human HuH7 cells assessed as inhibition of viral DNA replication at 10 uM after 2 days by RT-PCR method; format: functional, cell-based
How it was run: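 Huh7 cells transfected with pHBV1.2, a plasmid carrying 1.2-fold of the HBV adw2 genome, for 2 days, then treated for another 2 days. Secreted viral particles were isolated from the culture medium and extracellular HBV DNA quantified by real-time PCR against untreated or vehicle controls; n = 3.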

SMILES: C=C1C[C@@]23CC[C@H]4[C@@](C)(CCC[C@@]4(C)NC(=O)c4ccc(I)cc4)[C@@H]2CC[C@]1(O)C3
- selectivity ratio [1]: 29.1
- IC50 [2]: 23.9 µM
- selectivity ratio [3]: 17.3
- CC50 at 72 h [4]: 413 µM
- selectivity ratio [5]: 18.8
- IC50 [6]: 14.2 µM
- IC50 [7]: 21.9 µM

SMILES: Nc1ccn([C@@H]2CS[C@H](CO)O2)c(=O)n1 [LAMIVUDINE]
- fold change (FC) [8]: 0.21
- CC50 at 72 h [4]: 2360 µM
- selectivity ratio [5]: 22
- fold change (FC) [9]: 0.17
- IC50 [7]: 108 µM

SMILES: C=C1C[C@@]23CC[C@H]4[C@@](C)(CCC[C@@]4(C)NC(=O)c4cccs4)[C@@H]2CC[C@]1(O)C3
- inhibition [10]: Active
- inhibition [11]: Active
- inhibition [12]: Active

SMILES: C=C1C[C@@]23CC[C@H]4[C@@](C)(CCC[C@@]4(C)NC(=O)Nc4ccc(C)cc4)[C@@H]2CC[C@]1(O)C3
- IC50 [6]: 59.6 µM

SMILES: C=C1C[C@@]23CC[C@H]4[C@@](C)(CCC[C@@]4(C)NC(=O)c4ccc(OCC)cc4)[C@@H]2CC[C@]1(O)C3
- selectivity ratio [1]: 20.9
- IC50 [2]: 3.4 µM
- selectivity ratio [3]: 16.6
- CC50 at 72 h [4]: 56.3 µM
- selectivity ratio [5]: 14.1
- IC50 [13]: 2.7 µM
- IC50 [7]: 4 µM

SMILES: C=C1C[C@@]23CC[C@H]4[C@@](C)(CCC[C@@]4(C)NC(=O)Nc4ccc(OC)c(OC)c4)[C@@H]2CC[C@]1(O)C3
- IC50 [14]: 14.3 µM
- IC50 [2]: 7.7 to 13.6 µM
- IC50 [6]: 11.7 to 14 µM

SMILES: C=C1C[C@@]23CC[C@H]4[C@@](C)(CCC[C@@]4(C)NC(=O)c4ccc(Cl)cc4)[C@@H]2CC[C@]1(O)C3
- inhibition [10]: Active
- inhibition [11]: Active
- inhibition [12]: Active

SMILES: C=C1C[C@@]23CC[C@H]4[C@@](C)(CCC[C@@]4(C)NC(=O)Nc4ccc(Cl)cc4)[C@@H]2CC[C@]1(O)C3
- IC50 [14]: 4.5 µM
- IC50 [2]: 5 µM
- selectivity ratio [5]: 6.6
- IC50 [13]: 8 µM

SMILES: C=C1C[C@@]23CC[C@H]4[C@@](C)(CCC[C@@]4(C)NC(=O)c4ccccc4)[C@@H]2CC[C@]1(O)C3
- inhibition [10]: Active
- inhibition [11]: Active
- inhibition [12]: Active

SMILES: C=C1C[C@@]23CC[C@H]4[C@@](C)(CCC[C@@]4(C)NC(=O)c4ccc(C)cc4)[C@@H]2CC[C@]1(O)C3
- inhibition [10]: Active
- inhibition [11]: Active
- inhibition [12]: Active

SMILES: C=C1C[C@@]23CC[C@H]4[C@@](C)(CCC[C@@]4(C)NC(=O)CC)[C@@H]2CC[C@]1(O)C3
- inhibition [10]: Active
- inhibition [12]: Active

SMILES: C=C1C[C@@]23CC[C@H]4[C@@](C)(CCC[C@@]4(C)C(=O)O)[C@@H]2CC[C@]1(O)C3 [STEVIOL]
- IC50 [15]: 19.9 µM
- selectivity ratio [1]: 22.8
- IC50 [2]: 16.6 µM
- selectivity ratio [3]: 28.6
- CC50 at 72 h [4]: 474 µM
- selectivity ratio [5]: 23.8
- IC50 [13]: 20.8 µM

SMILES: O=c1[nH]cc(F)c(=O)[nH]1 [FLUOROURACIL]
- CC50 at 72 h [4]: 228 µM

SMILES: C=C1C[C@@]23CC[C@H]4[C@@](C)(CCC[C@@]4(C)NC(=O)c4ccc(Br)cc4)[C@@H]2CC[C@]1(O)C3
- inhibition [10]: Active
- inhibition [11]: Active
- inhibition [12]: Active

SMILES: C=C1C[C@@]23CC[C@H]4[C@@](C)(CCC[C@@]4(C)NC(=O)c4ccc(F)cc4)[C@@H]2CC[C@]1(O)C3
- inhibition [10]: Active
- inhibition [11]: Active
- inhibition [12]: Active

SMILES: C=C1C[C@@]23CC[C@H]4[C@@](C)(CCC[C@@]4(C)NC(=O)c4ccc(OC)cc4)[C@@H]2CC[C@]1(O)C3
- inhibition [10]: Active
- inhibition [11]: Active
- inhibition [12]: Active

SMILES: C=C1C[C@@]23CC[C@H]4[C@@](C)(CCC[C@@]4(C)NC(C)=O)[C@@H]2CC[C@]1(O)C3
- inhibition [10]: Active
- inhibition [11]: Active
- inhibition [12]: Active

SMILES: C=C1C[C@@]23CC[C@H]4[C@@](C)(CCC[C@@]4(C)N=C=O)[C@@H]2CC[C@]1(O)C3
- IC50 [15]: 30 µM
- selectivity ratio [1]: 17.6
- IC50 [2]: 28.5 µM
- selectivity ratio [3]: 11.8
- CC50 at 72 h [4]: 337 µM
- selectivity ratio [5]: 11.2
- IC50 [6]: 19.1 µM

SMILES: C=C1C[C@@]23CC[C@H]4[C@@](C)(CCC[C@@]4(C)NC(=O)CCCC)[C@@H]2CC[C@]1(O)C3
- inhibition [10]: Active
- inhibition [11]: Active
- inhibition [12]: Active

SMILES: C=C1C[C@@]23CC[C@H]4[C@@](C)(CCC[C@@]4(C)NC(=O)CCCCC)[C@@H]2CC[C@]1(O)C3
- inhibition [10]: Active
- inhibition [11]: Active
- inhibition [12]: Active

SMILES: C=C1C[C@@]23CC[C@H]4[C@@](C)(CCC[C@@]4(C)NC(=O)c4ccc(C#N)cc4)[C@@H]2CC[C@]1(O)C3
- selectivity ratio [1]: 15.1
- IC50 [2]: 13.6 µM
- selectivity ratio [3]: 9.2
- CC50 at 72 h [4]: 125 µM
- selectivity ratio [5]: 13.9
- IC50 [13]: 8.3 µM
- IC50 [7]: 9 µM

SMILES: C=C1C[C@@]23CC[C@H]4[C@@](C)(CCC[C@@]4(C)NC(=O)c4ccc(CC)cc4)[C@@H]2CC[C@]1(O)C3
- inhibition [10]: Active
- inhibition [11]: Active
- inhibition [12]: Active

SMILES: C=C1C[C@@]23CC[C@H]4[C@@](C)(CCC[C@@]4(C)NC(=O)CCC)[C@@H]2CC[C@]1(O)C3
- inhibition [10]: Active
- inhibition [12]: Active

SMILES: COc1ccc(C[C@H]2NC[C@H](O)[C@H]2OC(C)=O)cc1
- inhibition [16]: inactive

SMILES: C=C1C[C@@]23CC[C@H]4[C@@](C)(CCC[C@@]4(C)NC(=O)Nc4cc(OC)c(OC)c(OC)c4)[C@@H]2CC[C@]1(O)C3
- IC50 [14]: 6.3 µM
- IC50 [2]: 7.7 to 13.6 µM
- IC50 [6]: 11.7 to 14 µM

SMILES: C=C1C[C@@]23CC[C@H]4[C@@](C)(CCC[C@@]4(C)NC(=O)Nc4ccc(F)cc4)[C@@H]2CC[C@]1(O)C3
- inhibition [10]: Active
- inhibition [12]: Active

SMILES: C=C1C[C@@]23CC[C@H]4[C@@](C)(CCC[C@@]4(C)N)[C@@H]2CC[C@]1(O)C3
- selectivity ratio [1]: 5.5
- IC50 [2]: 31.2 µM
- selectivity ratio [3]: 5.4
- CC50 at 72 h [4]: 169 µM
- selectivity ratio [5]: 4.7
- IC50 [6]: 30.7 µM
- IC50 [7]: 35.8 µM

SMILES: C=C1C[C@@]23CC[C@H]4[C@@](C)(CCC[C@@]4(C)NC(=O)Nc4ccc(Br)cc4)[C@@H]2CC[C@]1(O)C3
- inhibition [10]: Active
- inhibition [12]: Active

SMILES: C=C1C[C@@]23CC[C@H]4[C@@](C)(CCC[C@@]4(C)NC(=O)Nc4ccccc4)[C@@H]2CC[C@]1(O)C3
- IC50 [13]: 33.5 µM

SMILES: C=C1C[C@@]23CC[C@H]4[C@@](C)(CCC[C@@]4(C)NC(=O)Nc4ccc(OC)cc4)[C@@H]2CC[C@]1(O)C3
- IC50 [14]: 14.7 µM
- IC50 [2]: 7.7 to 13.6 µM
- IC50 [6]: 11.7 to 14 µM

Source: ChEMBL document CHEMBL3997773, “Synthesis of C-4-Substituted Steviol Derivatives and Their Inhibitory Effects against Hepatitis B Virus” (J Nat Prod, 2016)
